# Experimental data as given in PubChem BioAssay.
# Calls of active or inactive are those of the source.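 The calls were made as follows, unless noted: active = visually confirmed hit in the image check and inhibition above 20%; inconclusive = visually confirmed hit but inhibition not above 20%; inactive = no visual hit in the image check.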
# Legend:
# [1] = inhibitors of TNFa-induced NFkB p65 translocation, primary screen, imaging, HUVEC, MLSMR starter and 10KST1 sets (AID 438;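 active = inhibition above 20% together with a positive visual image hit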;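 also: compound added about 3h40 before a 20 min TNFalpha stimulation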;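 as to inhibition: signal is the nuclear over cytoplasmic p65 intensity ratio per well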); conditions: HUVEC TNFa-induced p65 nuclear translocation; cell count: measured here: nuclei count (cytotoxicity indicator), at 2.08 µM; inhibition: at 2 µM, stronger effect = higher value, 0% TNFa-plus-vehicle, 100% no-TNFa wells
# [2] = inhibitors of E-selectin induction by TNFa, primary screen, imaging, HUVEC, immunofluorescence, MLSMR starter and 10KST1 sets (AID 487); conditions: HUVEC TNFalpha-induced E-selectin immunofluorescence imaging, at 2 µM; inhibition: stronger effect = higher value; nuclei count: measured here: cell number, toxicity;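 as to inhibition: signal is fraction of cell area covered by stained E-selectin grains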;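 as to nuclei count: 100% = median nuclei count of all wells on the same plate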
# [3] = DUSP6 inhibitors restoring Erk phosphorylation by chemical complementation, primary imaging in DUSP6-transfected HeLa (AID 609;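 active = compounds giving at least 50% inhibition in the cell-based MKP-3 phosphatase rescue imaging test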;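 as to inhibition: phospho-Erk level distribution per well compared with pooled transfected vehicle control wells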); conditions: HeLa MKP-3 transfected, phospho-Erk imaging KS statistic, at 10 µM, cells stimulated with TPA for 15 min
# [4] = molecular target: Dual specificity protein phosphatase 6 (Homo sapiens) (UniProt Q16828); assay: as above; conditions: HeLa MKP-3 transfected, phospho-Erk imaging KS statistic; at 10 µM; stronger effect = higher value; cells stimulated with TPA for 15 min
# Chain of Dual specificity protein phosphatase 6 (Homo sapiens) (Q16828 whole entry, looked up): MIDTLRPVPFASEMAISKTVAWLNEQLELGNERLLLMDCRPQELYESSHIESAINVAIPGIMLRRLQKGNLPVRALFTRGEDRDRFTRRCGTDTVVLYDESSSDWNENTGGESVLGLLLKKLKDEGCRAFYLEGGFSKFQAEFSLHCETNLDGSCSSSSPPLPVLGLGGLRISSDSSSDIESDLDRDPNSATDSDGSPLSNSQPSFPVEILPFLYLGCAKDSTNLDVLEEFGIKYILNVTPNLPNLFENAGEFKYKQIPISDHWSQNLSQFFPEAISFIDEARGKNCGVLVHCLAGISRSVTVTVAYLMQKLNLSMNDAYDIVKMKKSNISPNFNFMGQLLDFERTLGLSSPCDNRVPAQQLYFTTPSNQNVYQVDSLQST
# [5] = molecular target: Voltage-gated potassium channel subunit beta-2 (Rattus norvegicus) (UniProt P62483); assay: KvBeta enzyme negative modulators, primary screen, biochemical, NADPH fluorescence (AID 622;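 active = fluorescence slope higher than the sample average by over 3 SD, cut at about -0.22 in these data, passing the limit was not always enough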;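 also: slope of raw intensity against log time taken from 70 to 1610 s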); conditions: recombinant KvBeta, 4-cyanobenzaldehyde reduction, at 10 µM, stronger effect = higher value
# Chain of Voltage-gated potassium channel subunit beta-2 (Rattus norvegicus) (P62483 whole entry, looked up): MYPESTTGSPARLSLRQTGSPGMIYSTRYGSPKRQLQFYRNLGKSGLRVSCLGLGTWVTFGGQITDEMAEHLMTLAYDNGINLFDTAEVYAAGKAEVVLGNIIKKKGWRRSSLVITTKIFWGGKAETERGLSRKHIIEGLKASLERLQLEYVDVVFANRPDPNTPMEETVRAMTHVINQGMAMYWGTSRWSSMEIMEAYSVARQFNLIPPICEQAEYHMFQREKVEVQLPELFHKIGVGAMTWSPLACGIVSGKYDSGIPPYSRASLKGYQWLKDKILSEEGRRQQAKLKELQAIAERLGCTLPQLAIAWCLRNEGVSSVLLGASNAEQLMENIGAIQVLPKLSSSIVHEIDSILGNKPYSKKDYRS
# [6] = molecular target: Voltage-gated potassium channel subunit beta-2 (Rattus norvegicus) (UniProt P62483); assay: KvBeta positive modulators, primary screen, biochemical, NADPH fluorescence (AID 623;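 active = NADPH fluorescence slope more negative than the mean of all samples by about 3 SD, 99.7% confidence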;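 also: fluorescence intensity change per second fitted from 20 to 320 s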); conditions: Recombinant KvBeta, NADPH fluorescence decrease slope, 10 min; at 10 µM; stronger effect = lower value
# [7] = molecular target: Muscarinic acetylcholine receptor M4 (Homo sapiens) (UniProt P08173); assay: compounds altering M4/GIRK thallium flux, either direction, primary screen, M4 allosteric agonist project, cell-based, HEK293 M4/GIRK, BTC-AM (AID 625;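 active = fluorescence slope after compound addition differing from the mean of all tested samples at 99.7% confidence, mostly higher but some lower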;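 also: thallium influx through GIRK channels coupled to M4 in HEK293 cells with BTC-AM dye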); conditions: at 10 µM, actives lie on both sides
# Chain of Muscarinic acetylcholine receptor M4 (Homo sapiens) (P08173 whole entry, looked up): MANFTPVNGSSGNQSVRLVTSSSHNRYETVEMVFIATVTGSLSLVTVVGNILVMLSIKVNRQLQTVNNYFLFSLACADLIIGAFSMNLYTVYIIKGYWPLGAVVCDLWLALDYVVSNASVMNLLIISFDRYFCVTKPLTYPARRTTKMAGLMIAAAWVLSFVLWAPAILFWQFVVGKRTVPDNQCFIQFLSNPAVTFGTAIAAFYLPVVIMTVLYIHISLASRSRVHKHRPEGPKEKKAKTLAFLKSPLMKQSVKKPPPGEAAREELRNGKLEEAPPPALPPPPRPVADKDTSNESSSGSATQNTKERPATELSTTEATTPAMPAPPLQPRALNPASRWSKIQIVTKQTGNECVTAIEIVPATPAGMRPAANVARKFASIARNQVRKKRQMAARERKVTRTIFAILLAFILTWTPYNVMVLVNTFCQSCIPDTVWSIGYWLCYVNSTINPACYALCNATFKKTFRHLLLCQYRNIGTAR
# How it was run: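 assay system = HEK293 cells with M4 receptor and GIRK channels | medium = pH 7.3 thallium assay buffer | doses = 10 µM final, single point | timing = cells overnight at 37 °C, BTC-AM loading 1 h, reads 2 min total | signal = BTC-AM fluorescence, 1 Hz kinetic reads | read-out = post-addition slope, 15–24 s, of baseline-normalized fluorescence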
# [8] = inhibitors of larval lipid processing in zebrafish, primary screen, whole organism, PED6 fluorescence, gall bladder and intestine (AID 686;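 active = a full or partial loss of lipid-probe fluorescence in the fish gall bladder, intestine or both, judged by eye; inactive = no fluorescence loss, or compound toxic to the fish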;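 also: larvae 5 to 7 days old with five fish per well; signal comes from phospholipase A2 cleavage of quenched PED6 carried via bile; overnight exposure to compound and PED6 before scoring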); conditions: Zebrafish larvae PED6 lipid processing, fluorescence scoring; screened at 20 µM (by protocol)
# How it was run: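 Also added: quenched phospholipase substrate PED6, 100 nM final, ingested by larvae; System: zebrafish larvae, 5-7 d; Quantity: 5 larvae per well; Compound: 20 µM single dose; Schedule: overnight compound and PED6 incubation; Read-out: visual per-well fluorescence inhibition score; Measured by: By-eye fluorescence microscopy; Medium: E3.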
# [9] = inhibitors of Chlamydomonas gravitaxis, primary screen, whole organism, Chlamydomonas reinhardtii, WT vs cilia-less mutant, absorbance, 96-well (AID 463189;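 active = inhibition at or above 50% relative to wild type and mutant plate controls; inactive = inhibition below 50%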;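 also: 0% = wild type cc124 cells in DMSO and 100% = ciliumless bld1 mutant cells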); conditions: OD600 absorbance, 2 days, at 10 µM, stronger effect = higher value
# [10] = measured here: cell density z-score
# [11] = measured here: nuclear c-Myc green intensity z-score
# [12] = measured here: nuclear pErk red intensity z-score, stronger effect = higher value
Structure (SMILES),cell count [1],inhibition [1],inhibition [2],nuclei count [2] [%],"z-score [3, 10]","z-score [3, 11]","z-score [3, 12]",inhibition [4],fluorescence slope [5],NADPH fluorescence slope [6],fluorescence slope [7],outcome [8],inhibition [9]
CCOC(=O)CNC(=O)CNC(=O)c1ccc(OCC(C)C)cc1,694,2.1% (inactive),-9.7% (inactive),146,0.797,0.341,0.093,-5.81% (inactive),-0.458 (inactive),-5.4e-05 (inactive),0.00522 (inactive),inactive,-6.07% (inactive)
Cc1ccc(C(=O)NCC(C)(C)O)cc1,554,-5.3% (inactive),-1.3% (inactive),87.7,-0.652,-0.297,-0.959,-3.95% (inactive),-0.473 (inactive),-8.2e-05 (inactive),0.00553 (inactive),inactive,-5.2% (inactive)
CCOC(=O)c1c2c(c(=S)n(-c3ccccc3)c1N)CCC2,569,-8.6% (inactive),-65.1% (inactive),135,-0.086,1.03,-0.638,-3.95% (inactive),-0.463 (inactive),-9.5e-05 (inactive),0.00449 (inactive),inactive,9.7% (inactive)
CCOC(=O)c1[nH]c2ccc(F)cc2c1N=C(C)N(CC)CC,621,-7.1% (inactive),-132% (inactive),100,-2.41,0.938,-0.403,1.9e-07% (inactive),-0.497 (inactive),-8.7e-05 (inactive),0.00509 (inactive),inactive,-19.6% (inactive)
CCOC(=O)c1c(C)oc2ccc(OCC(=O)C(C)(C)C)cc12,668,-6% (inactive),-24.4% (inactive),124,0.82,-1.27,0.55,20.2% (inactive),-0.435 (inactive),-5.9e-05 (inactive),0.00509 (inactive),inactive,-8.35% (inactive)
CCCn1c(SCC(N)=O)nc2c(c1=O)C1(CCCC1)Cc1ccccc1-2,555,-8% (inactive),20.3% (inactive),170,0.28,0.545,0.00156,1.98% (inactive),-0.386 (inactive),-5.2e-05 (inactive),0.00485 (inactive),inactive,-1.68% (inactive)
CC(C)Sc1nnc2n(CCc3ccccc3)c(=O)c3c4c(sc3n12)COC(C)(C)C4,532,-8% (inactive),-61.3% (inactive),139,0.633,-0.0361,-0.58,7.93% (inactive),-0.435 (inactive),-2.4e-05 (inactive),0.00702 (inactive),inactive,19% (inactive)
CC(=O)[C@H]1[C@@H]2C(=O)N(c3cccc(Cl)c3)C(=O)[C@@H]2[C@H]2c3ccccc3C=CN21,652,0% (inactive),5.3% (inactive),144,0.229,0.26,-0.893,-2.47% (inactive),-0.495 (inactive),-3.6e-05 (inactive),0.00696 (inactive),inactive,18.1% (inactive)
Cc1cccc(N2CC(=O)N(c3cccc(C)c3)CC2=O)c1,691,-1.4% (inactive),-33.5% (inactive),201,-0.963,0.808,-0.574,3.97% (inactive),-0.477 (inactive),-5.4e-05 (inactive),0.00702 (inactive),inactive,-8.04% (inactive)
CC(NC(=O)CSc1nc2c(cc1C#N)CN(C)CC2)c1ccccc1 (centres undefined),739,5.9% (inactive),-3.5% (inactive),170,0.748,-0.601,-0.682,6.04% (inactive),-0.429 (inactive),-3.9e-05 (inactive),0.00365 (inactive),inactive,11.3% (inactive)
N#Cc1nc(-c2cccs2)oc1NCc1ccccc1,712,0.5% (inactive),-23.3% (inactive),148,0.919,1.11,0.281,-7.67% (inactive),-0.329 (inactive),-2.5e-05 (inactive),0.00659 (inactive),inactive,7.94% (inactive)
Cc1ccc(-c2nnc(-c3ccccc3)o2)cc1Br,570,-3.8% (inactive),33% (inactive),98.9,-0.752,0.492,-1.02,1.63% (inactive),-0.564 (inactive),6e-06 (inactive),0.00616 (inactive),inactive,2.02% (inactive)
COc1ccc(OC)c(NS(=O)(=O)c2ccc(N3CCCC3=O)cc2)c1,645,24% (active),-344% (inactive),139,1.32,-0.903,-0.414,-3.97% (inactive),-0.465 (inactive),-0.000177 (inactive),0.00599 (inactive),inactive,14% (inactive)
